STAT3 act – activators of IL-6 induced STAT3 signaling; U3A cells, IL-6 STAT3-luciferase reporter, luminescence; 100% = signal with IL-6 EC80 alone; 0.91% of 190,000 active; activation (% of control), % at 5.6 µM;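 active = activation above the screen-wide mean of compound activation plus 3 SD, cut at about 130% in these data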;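 note: 0% = background luminescence of wells with medium and substrate only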
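Test system: Human STAT1-deficient U3A cells with stable STAT3-luciferase reporter | Also added: Interleukin-6, 33 ng/mL | Timing: Compound pre-incubation 1 h before IL-6, then 6 h stimulation at 37 °C | Technique: Luciferase reporter luminescence | Read-out: Percent of IL-6-only median luminescence | Benchmarks: IL-6-only wells as 100% reference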
STAT1 activator – activators of IFN-gamma induced STAT1 signaling. NIH 3T3 STAT1-luciferase reporter, luminescence; 100% = IFN-gamma alone, no compound. activation (% of control), % at 5.5 µM. 2.6% of 200,000 active;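 active = activation above the screen-wide mean activation plus 3 SD, cut at about 130% in these data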;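 note: raw ratio to IFN-gamma control signal so 100% means no change and 0% no light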
NF-kB expr up – compounds increasing NF-kB expression in human neuronal cells; NF-kB reporter expression; hits give high values; fold change at 12.5 µM; 1.6% of 190,000 active; AID 1239; in the data active = fold change above about 3.3
STAT3 blocker – reduces IL-6 driven STAT3 reporter signal; U3A cells, IL-6 STAT3-luciferase reporter, luminescence; host cell line lacks STAT1; 0.89% of 190,000 active; inhibition, % at 5.5 µM;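 active = inhibition above the mean inhibition across all screened compounds plus 3 SD, cut at about 44% in these data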;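 note: 0% = DMSO only wells and 100% = 100 µM nifuroxazide control wells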
STAT1 inh – reduces IFN-gamma driven STAT1 reporter signal | NIH 3T3 STAT1-luciferase reporter, luminescence | inhibition, % at 5.5 µM | 0.35% of 200,000 active | AID 920;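 active = inhibition above a set limit, the mean inhibition across all tested compounds plus 3 SD, cut at about 34% in these data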;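 note: 0% = IFN-gamma with DMSO and 100% = IFN-gamma with 300 µM nifuroxazide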
APP 5'UTR act – APP 5'UTR luciferase reporter activation; SH-SY5Y APP 5'UTR luciferase reporter, luminescence; zero percent = DMSO vehicle wells; activation, % at 2 µM; 1% of 190,000 active; AID 1276;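 active = activation above a set limit, based on mean plus 3 SD of controls, cut at about 140% in these data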
* marks the source's active call; other numbers are inactive results; / = no result shown. Compounds with a hit are over-represented: about 4.9% of the library has one in this group of screens.

SMILES	STAT3 act	STAT1 activator	NF-kB expr up	STAT3 blocker	STAT1 inh	APP 5'UTR act
CN(C)/C=C/C(=O)c1cc(N2CCOCC2)ccc1[N+](=O)[O-]	101.1	99.4	1.05	2.7	0.3	9.0
O=C(c1cc2ccccc2o1)N1CCN(c2ccccc2Cl)CC1	97.3	97.4	1.05	7.2	2.8	10.4
CCOCCCNC(=O)/C(C#N)=C/c1ccc([N+](=O)[O-])o1	101.3	89.1	0.45	2.4	11.4	-38.7
Cc1cc(C)n(-c2cccc(C(=O)O)c2)n1	97.8	98.0	0.88	4.9	0.3	44.7
CC(=O)c1cccc(NC(=O)Nc2ccc(C(=O)N3CCCC3)cc2)c1	88.2	87.5	1.09	13.2	13.6	22.3
CN(C)c1ccc(C(=O)/C=C/c2ccccc2)cc1	93.2	138.4*	4.9*	13.4	-41.1	139.8*
COc1ccc(Cn2c(S(=O)(=O)CC(N)=O)nc3ccccc32)cc1[N+](=O)[O-]	99.8	97.5	1.63	11.6	1.9	-9.9
O=C(CSc1ccsc1[N+](=O)[O-])N1CCN(c2ccccn2)CC1	97.5	94.8	1.1	5.2	6.1	-11.0
COc1cc(NC(=O)c2ccccc2)cc(OC)c1	99.2	113.0	3.44*	7.3	-15.2	136.7*
CN1CCN(CC(O)COc2ccc(C34CC5CC(CC(C5)C3)C4)cc2)CC1 (configuration not stated)	105.8	102.6	0.59	-7.6	-2.7	18.6
CCOC(=O)c1cc(-c2ccc(N)cc2)sc1N	102.1	139.4*	3	1.5	-42.8	19.3
Nc1nc2c(Cl)cc(Cl)cc2s1	92.8	114.5	1.18	14.3	-18.1	2.3
O=C(CSc1ccc2ccccc2n1)c1ccc2c(c1)OCO2	105.2	134.1*	1.17	-5.0	-48.1	44.2
COc1ccc(/C=C/S(=O)(=O)NCc2ccccc2)cc1OC	93.5	98.5	0.87	12.1	1.4	6.7
Cc1ccc(NC(=O)/C(C#N)=C(\N)C(Cl)(Cl)Cl)nc1	82.5	118.5	6.36*	22.8	-21.8	33.6
N/C(=N\OC(=O)Cc1ccccc1)c1ccc(Br)cc1	93.8	106.3	1.79	9.5	-7.0	-1.6
Cn1c(=O)n(C)c2cc(S(=O)(=O)Nc3cc(Cl)ccc3O)ccc21	83.5	86.2	1.15	25.3	13.0	9.8
CNC(=S)N1N=C(c2ccccc2)CC1c1ccccc1Cl (configuration not stated)	103.6	107.1	1.49	0.3	-9.5	-6.2
CCCOc1ccc(OCCSc2ncccn2)cc1	93.5	135.2*	4.24*	12.1	-38.5	124.2
Cc1c(CCCN)c2ccccc2n1Cc1ccccc1	102.5	101.5	1.05	-0.6	-3.6	-10.6
Clc1ccc(-n2nnc(-c3cccnc3Cl)n2)cc1Cl	/	135.4*	2.52	/	-36.2	164.4*
COc1ccc(C(=O)Sc2nncc3ccccc23)cc1	97.9	90.1	1.06	3.8	9.2	-10.1
COc1ccc(-n2cnc3scc(-c4ccccc4)c3c2=O)cc1	101.5	98.3	1.06	-1.2	2.5	3.5
Cc1ccc(C(=O)NC(O)C(Cl)Cl)cc1 (configuration not stated)	106.2	96.9	1.01	-3.3	3.4	-6.6
COc1ccc(NC(=O)c2ccccn2)cc1OC	103.6	124.1	1.9	-1.8	-27.0	43.8
SMILES	STAT3 act	STAT1 activator	NF-kB expr up	STAT3 blocker	STAT1 inh	APP 5'UTR act
CCCNC(=O)C1CCN(c2cc(-c3ccccc3)nc3ncnn23)CC1	100.7	91.4	0.96	5.0	9.1	-8.8
O=C(Cn1ccc(C(F)(F)F)n1)N/N=C/c1ccc2c(c1)OCO2	103.9	106.1	1.57	-6.1	-6.7	16.1
COC(=O)c1ccc(-c2nc(-c3cccs3)no2)cc1	29.8	52.7	1.01	90.6*	52.2*	136.0*
Cc1cc(C)cc(NC(=O)N2CCN(S(C)(=O)=O)CC2)c1	104.8	106.6	1.11	2.0	-8.3	-11.9
Cc1cccc(CN2CCN(c3nc4nonc4nc3NC3CC3)CC2=O)c1	95.0	103.4	0.92	10.0	-5.4	7.7
Cc1cc(C(=O)Nc2ccc3c(c2)OCCO3)co1	101.7	120.4	4.7*	7.9	-22.4	138.1*
COc1nc(-c2ccccc2)nnc1-c1ccccc1	153.0*	155.6*	6.17*	-61.5	-60.6	179.9*
CC1CCc2nc(NC(=O)C3CC3)sc2C1 (configuration not stated)	107.3	119.9	1.94	-2.6	-21.8	21.4
Cc1ccnc(N/N=C/c2ccccc2)n1	96.3	145.1*	2.54	0.2	-49.6	83.4
CC(=O)c1ccc(NC(=O)CN2C(=O)/C(=C/C=C/c3ccccc3)SC2=S)cc1	103.0	110.2	0.98	-3.6	-11.5	15.8
c1ccc(CCNc2ncnc3sccc23)nc1	72.8	99.1	1.33	35.6	-1.0	27.6
Cc1ccc2nc(-c3ccccc3)nc(SC(C)C(=O)NCc3cccs3)c2c1 (configuration not stated)	103.1	96.3	5.03*	-1.1	4.1	-3.7
CCOc1cc(-n2cnnn2)c(OCC)cc1NC(=O)c1cc2ccc(N(CC)CC)cc2oc1=O	105.3	103.7	/	-6.5	-4.0	21.8
CC(=Nc1ccc(C)cc1C)c1sc2ccccc2c1O	71.2	142.6*	4.79*	35.8	-48.4	153.5*
COC(=O)/C(C#N)=C1/C=Cc2ccccc2N1	88.9	130.4*	1.73	17.7	-30.1	24.1
O=C(O)c1ccc(N2CC3CC(C2)c2cccc(=O)n2C3)c(NC(=S)Nc2ccc(Br)cc2)c1 (configuration not stated)	83.4	94.9	3.85*	21.5	4.3	12.1
CCN(CC)C(=O)Oc1ccc2ccccc2c1Br	112.1	135.0*	2.37	-11.8	-39.7	17.9
NC(=O)c1ccccc1N/C=C/C(=O)c1cccs1	77.8	138.1*	5.4*	32.5	-42.3	/
OCCC1CN(Cc2cccc(-n3cccn3)c2)CCN1Cc1ccccc1 (configuration not stated)	99.7	97.6	1.02	4.0	0.7	-7.3
CCCOc1ccc(C(=O)Nc2ccccc2[N+](=O)[O-])cc1	84.0	139.6*	/	25.8	-44.2	114.0
Cc1ccc(CN2C(=O)CCC2C(=O)NCc2ccccc2Cl)cc1 (configuration not stated)	100.8	104.6	1.08	0.6	-6.1	7.0
